Measured values taken from PubChem BioAssay AID602246 (The Scripps Research Institute Molecular Screening Center, 2012).
A number with no mark means an inactive call. Activity calls are given as the source filed them.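 The calls were made as follows: active = t-test against the solvent control gives p below 0.05 and normalized ATPase activity falls by at least 10%; inactive = the rest.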

Test: calcium desensitizers of cardiac myofibril ATPase, late-stage follow-up, mechanism study for cardiac RTF inhibitor project, biochemical, absorbance, porcine cardiac myofibrils, powder samples (AID 602246)
Details: ATPase Pi absorbance 660 nm, at 10 µM, hits give low values
Summary of the method: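 material = porcine cardiac myofibrils | benchmarks = DMSO wells | measure = ATPase activity ratio, compound-well mean over DMSO-well mean | reagent = 3.02 mM ATP, EC50 calcium | timing = 5 min compound preincubation, then 7 min ATPase reaction, 25 °C | measured by = phosphate absorbance at 660 nm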

Point of comparison: O=C(O)c1ccc2nc(-c3ccco3)c(-c3ccco3)nc2c1, normalized ATPase activity 1.03. Against it:
- COc1cccc2c1NC(C(=O)O)C1CC=CC21 (stereo not given) — the same, 1.03
- O=C(O)c1cccc(-n2cccc2/C=C2/NC(=O)N(c3ccc(Cl)cc3)C2=O)c1 — lower, 0.975
- O=C(O)c1ccc2c(c1)[C@@H]1C=CC[C@@H]1[C@H](c1ccccn1)N2 — lower, 0.982

In the case of NCCCCCCNS(=O)(=O)c1cccc2c(Cl)cccc12, the normalized ATPase activity is reported as 0.854 (active).
